Reference: ChEMBL document CHEMBL2429774, “Synthesis and biological evaluation of novel 1,6-diaryl pyridin-2(1H)-one analogs” (Eur J Med Chem, 2013)
Calls of active or inactive are those of the source. The rule behind the calls is not given here.

Columns and labels:
HepG2 [1] = experiment: Cytotoxicity against human HepG2 cells after 72 hrs by spectrophotometry; assay type: functional, cell-based; conditions: HepG2, 72 h
How it was run: (§1)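 Cells grown as monolayers in DMEM with 10% FBS, penicillin and streptomycin at 37 °C, 5% CO₂. Seeded at 5 × 10³ cells/well and exposed for 72 h. Medium changed, then another day of incubation. XTT (1 mg/mL) plus PMS added in serum-free medium for 4 h at 37 °C, read at 492 nm. Percent of control growth = treated/control absorbance × 100 (n = 3). GI50 taken from the linear portion of the curve.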

SK-OV-3 = experiment: Cytotoxicity against human SKOV3 cells after 72 hrs by spectrophotometry; assay type: functional, cell-based; conditions: SK-OV-3, 72 h; how it was run: as §1
H22 [2] = experiment: Antitumor activity against mouse H22 cells transfected in nude mouse assessed as tumor growth inhibition at 50 mg/kg, qd after 7 days relative to control; assay type: functional; conditions: H22, 168 h, read-out: TGI
How it was run: (§2)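 Female SPF/ICR athymic nude mice, 4–5 weeks old (24 ± 2 g), received H22 cells (1 × 10⁶ per animal) s.c. into the armpit. Dosing started once tumors were detectable by fluorescent macro-imaging and was given once daily for 7 days. Animals were then killed and solid tumors excised and weighed. Inhibition = (mean vehicle tumor weight − mean treated)/mean vehicle × 100%. n = 6 per group at start.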

HepG2 [3] = experiment: Cell cycle arrest in human HepG2 cells assessed as accumulation at G2/M phase at 62.5 nM after 24 hrs by flow cytometry; assay type: functional, cell-based
How it was run: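 After treatment, cells were harvested, washed in PBS and resuspended in 1 mL 0.1% sodium citrate containing 0.05 mg propidium iodide and 50 µg RNase for 30 min at room temperature in the dark. DNA content was measured by flow cytometry, with at least three experiments run.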

H22 [4] = experiment: Antitumor activity against mouse H22 cells transfected in nude mouse assessed as tumor growth inhibition at 200 mg/kg, qd after 7 days relative to control; assay type: functional; conditions: H22, 168 h, read-out: TGI; how it was run: as §2
H22 [5] = experiment: Antitumor activity against mouse H22 cells transfected in nude mouse assessed as tumor growth inhibition at 10 mg/kg, qd after 7 days relative to control; assay type: functional; conditions: H22, 168 h, read-out: TGI; how it was run: as §2

SMILES | IC50 (HepG2 [1]) | IC50 (SK-OV-3) | inhibition in vivo at 50 mg/kg (H22 [2]) | Activity (HepG2 [3]) | inhibition in vivo at 200 mg/kg (H22 [4]) | inhibition in vivo at 10 mg/kg (H22 [5])
COc1cc(-n2c(-c3ccncc3)cccc2=O)cc(OC)c1OC | 1780 nM | 1780 nM | – | – | – | –
COc1cc(-n2c(-c3cccc4cc[nH]c34)cccc2=O)cc(OC)c1OC | 2400 nM | 138 nM | – | – | – | –
COc1cc(-c2cccc(=O)n2-c2ccc3c(c2)OCO3)cc(OC)c1OC | 5410 nM | 14000 nM | – | – | – | –
COc1ccc(-c2cccc(=O)n2-c2cc(OC)c(OC)c(OC)c2)cc1OC | 513 nM | 545 nM | – | – | – | –
COc1cc(-c2cccc(=O)n2-c2ccc(C(F)(F)F)cc2)cc(OC)c1OC | 10200 nM | 1920 nM | – | – | – | –
COc1cc(-c2cccc(=O)n2-c2ccc(F)cc2)cc(OC)c1OC | > 100000 nM | 9740 nM | – | – | – | –
COc1cc(-c2cccc(=O)n2-c2cccc(F)c2)cc(OC)c1OC | 73 nM | 340 nM | – | – | – | –
COc1cc(-n2c(-c3cccc(F)c3)cccc2=O)cc(OC)c1OC | 159 nM | 472 nM | – | – | – | –
COc1cc(-n2c(-c3ccc(OC(F)(F)F)cc3)cccc2=O)cc(OC)c1OC | 1960 nM | 461 nM | – | – | – | –
COc1ccc(-c2cccc(=O)n2-c2cc(OC)c(OC)c(OC)c2)cc1 | < 10 nM | < 10 nM | 41% | inactive | 54% | –
CC(=O)O[C@H]1C(=O)[C@@]2(C)[C@H]([C@H](OC(=O)c3ccccc3)[C@]3(O)C[C@H](OC(=O)[C@H](O)[C@@H](NC(=O)c4ccccc4)c4ccccc4)C(C)=C1C3(C)C)[C@]1(OC(C)=O)CO[C@@H]1C[C@@H]2O [PACLITAXEL] | 6 nM | 12 nM | – | – | – | 47%
COc1ccc(-n2c(-c3cc(OC)c(OC)c(OC)c3)cccc2=O)cc1 | 5740 nM | 1540 nM | – | – | – | –
COc1ccc(-n2c(-c3cc(OC)c(OC)c(OC)c3)cccc2=O)cc1OCc1ccccc1 | 3040 nM | 25500 nM | – | – | – | –
COc1cc(-c2cccc(=O)n2-c2ccc([N+](=O)[O-])cc2)cc(OC)c1OC | 941 nM | 311 nM | – | – | – | –
COc1cc(-c2cccc(=O)n2-c2cc(OC)c(OC)c(OC)c2)cc(OC)c1OC | 5460 nM | 844 nM | – | – | – | –
COc1cc(-c2cccc(=O)n2-c2ccncc2)cc(OC)c1OC | 2520 nM | 3020 nM | – | – | – | –
COc1cc(-n2c(-c3cccc(O)c3)cccc2=O)cc(OC)c1OC | 34 nM | 1460 nM | – | – | – | –
COc1ccc(-c2cccc(=O)n2-c2cc(OC)c(OC)c(OC)c2)cc1C | 129 nM | 583 nM | – | – | – | –
COc1ccc(-c2cccc(=O)n2-c2cc(OC)c(OC)c(OC)c2)cc1O | < 10 nM | < 10 nM | 27% | inactive | 40% | –
COc1cc(-n2c(-c3ccc4c(c3)OCO4)cccc2=O)cc(OC)c1OC | < 10 nM | 64 nM | 17% | inactive | 27% | –
COc1cc(-n2c(-c3ccc([N+](=O)[O-])cc3)cccc2=O)cc(OC)c1OC | < 10 nM | 201 nM | 31% | inactive | 61% | –
COc1ccc(-n2c(-c3cc(OC)c(OC)c(OC)c3)cccc2=O)cc1OC | 4870 nM | 14300 nM | – | – | – | –
COc1ccc(-c2cccc(=O)n2-c2cc(OC)c(OC)c(OC)c2)cc1OCc1ccccc1 | 269 nM | 2310 nM | – | – | – | –
COc1ccc(-n2c(-c3cc(OC)c(OC)c(OC)c3)cccc2=O)cc1O | 1220 nM | 1220 nM | – | – | – | –
